According to ChEMBL document CHEMBL3352165 (Eur J Med Chem, 2014):
pIC50: −log10 of the molar value.

What was measured:
BT-474 [1] = test: Induction of cell cycle arrest in human BT474 cells assessed as accumulation at G2/M phase at 10 uM incubated for 12 hrs by propidium iodide staining based flow cytometry (reference value: 14%); format: functional
cells = conditions: Homo sapiens, SK-OV-3, 72 h
Mus musculus = test: Toxicity in human Calu3 cells xenografted BALB/cA mouse assessed as body weight loss at 100 mg/kg, po measured every other day for 21 days; format: organism-based, Calu-3; parameters: dose 100 mg/kg, route oral; conditions: in vivo, 504 h
Summary of the method: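 Female BALB/cA nude mice, 6–7 weeks old, implanted s.c. on the mid-right flank with 2×10^6 Calu-3 cells in 0.2 ml PBS. At 60–150 mm³ tumour volume, mice randomised into six per treatment group (twelve vehicle controls). Oral dosing in 0.5% CMC aqueous solution with 0.1% Tween-80. Body weight recorded every other day for 21 d.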

BT-474 [2] = test: Induction of apoptosis in human BT474 cells at 0.001 uM incubated for 12 hrs by propidium iodide staining based flow cytometry (reference value: 1%); format: functional
[3] = Tmax in Beagle dog at 240 mg/kg, po administered as single dose measured after 0.25 to 24 hrs post dose by LC/MS/MS method; format: ADME, organism-based, Canis lupus familiaris; parameters: dose 240 mg/kg, route oral; conditions: in vivo
Summary of the method: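 Beagle dogs (n = 6), single oral gavage dose of 240 mg/kg. Plasma levels measured by validated LC/MS/MS. Tmax read directly from the concentration-time data.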

CN(C)[C@H](CS(C)(=O)=O)c1ccc(-c2ccc3ncnc(Nc4ccc(OCc5cccc(F)c5)c(Cl)c4)c3c2)o1
Activity (BT-474 [1]): 12%
pIC50 (cells): 6.36
Activity (Mus musculus): Non-toxic
Activity (BT-474 [2]): 1%
Tmax [3]: 4 h
